Test results: paper PMC3947313 (Journal of neurochemistry, 2013)
Changes are numbered by the printed parent chain. In names and notes the source's numbering stands.

What was measured:
[1] = biological target: double phospho-peptide containing pT202pY204 derived from the ERK activation loop
[2] = biological target: double-phosphorylated ERK2-pT202pY204 protein (UniProt P28482)
[3] = biological target: double phospho-peptide containing pT202pY204 derived from the ERK activation loop; remark: listed apart in the source
[4] = biological target: double-phosphorylated ERK2-pT202pY204 protein (UniProt P28482); remark: listed apart in the source
[5] = system: ERK2-pT202pY204; assay: Enzyme-coupled; format: biochemical
Procedure, shortened: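 Phospho-ERK2 protein was prepared using ERK2 and MEK1 expression plasmids. Initial rates were fitted to Michaelis-Menten for Km and kcat. At substrate << Km, kcat/Km came from first-order progress-curve fitting. Values are mean ± standard error.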

[6] = system: p38-derived phospho-peptide; assay: Activity of STEP variants toward the p38-derived phospho-peptide; format: biochemical; settings: STEP mutant compared to wild-type STEP
Procedure, shortened: (§1)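 Synthetic, HPLC-purified Tyr(P)-containing peptides were dephosphorylated at 37°C in 50 mM succinic buffer (pH 6.0), 1 mM EDTA and 2 mM DTT, ionic strength 0.15 M (NaCl). Released phosphate was measured with BIOMOL Green at 620 nm. Hydrolysis was also followed continuously by tyrosine fluorescence (excitation 280 nm, emission 305 nm). Michaelis-Menten fits gave kinetic parameters (mean ± standard error).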

[7] = Activity of STEP variants toward pNPP; format: biochemical
Procedure, shortened: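 Phosphatase variants hydrolysed pNPP at 37°C in 50 mM succinic buffer (pH 6.0) with 1 mM EDTA, 2 mM DTT and ionic strength adjusted to 0.15 M with NaCl. Reactions were stopped with 1 M NaOH and read at 405 nm. Kinetic parameters came from Michaelis-Menten fits, reported as mean ± standard error.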

[8] = system: ERK pT202pY204 phospho-peptide; format: biochemical; settings: STEP mutant compared to wild-type STEP; 37°C, pH 6.0
Procedure, shortened: as §1

Molecule “STEP F311A (from UniProt P54829 1-565) (enzyme)” has an activity toward the ERK phospho-peptide, decrease against wild-type STEP [1] of 2 fold.

In the case of “HePTP S23E (from UniProt P35236 1-360) (enzyme)”, the activity toward phospho-ERK, decrease against wild-type HePTP [2] is reported as 3 fold.

“STEP K463Q (from UniProt P54829 1-565) (enzyme)” showed an activity toward the phospho-ERK peptide, decrease against wild-type STEP [3] of over 4 fold and an activity toward the phospho-ERK protein, decrease against wild-type STEP [4] of over 4 fold.

B1: T330D: STEP pY-binding loop mutant T330D (protein, UniProt P54829 1-565, looked up, variant T330D)
Tyrosine-protein phosphatase …: MNYEGARSERENHAADDSEGGALDMCCSERLPGLPQPIVMEALDEAEGLQDSQREMPPPPPPSPPSDPAQKPPPRGAGSHSLTVRSSLCLFAASQFLLACGVLWFSGYGHIWSQNATNLVSSLLTLLKQLEPTAWLDSGTWGVPSLLLVFLSVGLVLVTTLVWHLLRTPPEPPTPLPPEDRRQSVSRQPSFTYSEWMEEKIEDDFLDLDPVPETPVFDCVMDIKPEADPTSLTVKSMGLQERRGSNVSLTLDMCTPGCNEEGFGYLMSPREESAREYLLSASRVLQAEELHEKALDPFLLQAEFFEIPMNFVDPKEYDIPGLVRKNRYKDILPNPHSRVCLTSPDPDDPLSSYINANYIRGYGGEEKVYIATQGPIVSTVADFWRMVWQEHTPIIVMITNIEEMNEKCTEYWPEEQVAYDGVEITVQKVIHTEDYRLRLISLKSGTEERGLKHYWFTSWPDQKTPDRAPPLLHLVREVEEAAQQEGPHCAPIIVHCSAGIGRTGCFIATSICCQQLRQEGVVDILKTTCQLRQDRGGMIQTCEQYQFVHHVMSLYEKQLSHQSPE
With B1 the “increase of kcat/Km toward phospho-ERK protein” value ([5]; STEP mutant compared to wild-type STEP) was 1.3 fold, the “increase of activity toward p38-derived phospho-peptide” value [6] was 2–3 fold and the “effect of mutation on activity toward pNPP (in words)” value ([7]; compared to wild-type STEP, 37°C, pH 6.0) was “did not affect”.

B2: T541A: STEP Q-loop mutant T541A (protein, UniProt P54829 1-565, looked up, variant T541A)
Tyrosine-protein phosphatase …: B1 Tyrosine-protein phosphatase … with D330T, T541A
With B2 the “decrease of kcat/Km (activity) toward phospho-ERK protein” value ([5]; STEP variant compared to wild-type STEP, pH 7.0, 25°C) was 2 fold, the “decrease of activity toward phospho-ERK peptide” value [8] was 2 fold and the “decrease of activity toward phospho-p38 peptide” value ([6]; stated as 'all substrates') was 2 fold. The “decrease of activity toward pNPP” value ([7]; STEP mutant compared to wild-type STEP, stated as 'all substrates') was 2 fold.
